Bioassay records: PubChem, several laboratories
Sampled rows, rich in hits. Any-hit rate of the full collection: about 5.2%.
EBNA-1 inhibitor = blocks EBNA-1 binding to DNA; EBNA-1 DNA binding, fluorescence polarization; hit rate 0.34% among 300,000; inhibition, % at 14.8 µM; in the data active = inhibition above about 28%
ZTA DNA inh = ZTA (EBV) inhibition in EBNA-1 counter-screen; P03206; ZTA-DNA binding, fluorescence polarization; inhibition, % at 11 µM; hit rate 0.15% among 320,000; AID 2234; in the data active = inhibition above about 33%
Target sequence (P03206 whole entry, looked up): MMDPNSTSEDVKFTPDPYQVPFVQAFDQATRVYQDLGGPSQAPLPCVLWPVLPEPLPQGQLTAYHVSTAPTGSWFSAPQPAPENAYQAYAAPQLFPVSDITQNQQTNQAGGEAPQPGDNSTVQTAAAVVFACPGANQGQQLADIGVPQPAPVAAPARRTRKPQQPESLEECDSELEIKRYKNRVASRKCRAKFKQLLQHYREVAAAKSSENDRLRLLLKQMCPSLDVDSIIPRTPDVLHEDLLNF
PfM18AAP inh = blocks P. falciparum M18 aspartyl aminopeptidase; recombinant PfM18AAP, H-Glu-NHMec fluorogenic cleavage; inhibition, % at 7.35 µM; hit rate 1.2% among 290,000; AID 1822;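 active = inhibition above the campaign mean inhibition over all tested compounds plus 3 SD, cut at about 28% in these data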
ALR inh = inhibitors of human sulfhydryl oxidase ALR | P55789 | purified ALR, DTT oxidation, H2O2 HRP-luminol luminescence | inhibition, % (concentration not given with the values) | hit rate 3.8% among 290,000 | AID 485317;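 active = mean replicate inhibition above about 79%, with every replicate also reaching it, limit read from the data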
Target sequence (P55789 whole entry, looked up): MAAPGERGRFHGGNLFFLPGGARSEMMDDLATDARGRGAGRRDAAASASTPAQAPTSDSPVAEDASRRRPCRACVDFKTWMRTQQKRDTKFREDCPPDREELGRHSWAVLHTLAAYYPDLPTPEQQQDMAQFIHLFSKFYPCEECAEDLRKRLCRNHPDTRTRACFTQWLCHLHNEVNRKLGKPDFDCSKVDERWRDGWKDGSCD
core dimer inh = HCV core protein dimerization inhibition. TR-FRET GST/Flag-core106 dimerization, 1536-well. AID 1899. hit rate 0.33% among 300,000. inhibition, % at 5 µM;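 active = inhibition above the mean of all tested compounds plus 3 SD, set per screening campaign, cut at about 45% in these data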
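Assay system: tagged HCV core106 pair (GST and Flag); medium: KF-containing HEPES buffer, pH 7.45, DTT, CHAPS, BSA; also added: Eu donor and XL665 acceptor anti-tag antibodies; dosing: 5 µM single dose; timing: compound-protein-antibody incubation 4 h at 22.5 °C; signal: TR-FRET 671 and 617 nm emission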
NS3 helicase inh = blocks Hepatitis C virus NS3 helicase unwinding; hit rate 0.56% among 290,000; inhibition, % at 10.9 µM; AID 1800; NS3 helicase DNA unwinding, Cy5 molecular beacon fluorescence;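 active = inhibition above the mean of all tested compounds plus 3 SD, set per campaign, cut at about 35% in these data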
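test system = hepatitis C virus NS3 helicase domain fragment enzyme | reagent = annealed dual-labelled DNA beacon duplex, ATP-started | times = 1 h at 25 °C | detection = Cy5 fluorescence, 0 and 60 min reads | read-out basis = percent inhibition from t60/t0 fluorescence ratio | control set = DMSO and thioflavine S | replication = one well per compound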
A number is an active result; – = inactive; ? = inconclusive; · = no result shown.

SMILES | EBNA-1 inhibitor | ZTA DNA inh | PfM18AAP inh | ALR inh | core dimer inh | NS3 helicase inh
COCCNC(=O)CS(=O)Cc1nc(-c2ccc(OC)cc2)oc1C (stereo not given) | – | – | – | 99 | – | –
Cc1cc(O)c(CN(C)C)c2c1C(=O)/C(=C/c1ccco1)O2 | – | – | 30.8 | – | – | –
Cc1ccc(S(=O)(=O)c2ccc([N+](=O)[O-])cn2)cc1 | – | – | – | 89 | – | –
CSC1=NSC2=NC(=O)/C(=C\c3coc4ccccc4c3=O)C(=N)N12 | – | – | – | 97 | – | –
O=c1ccc(-c2n[nH]c(=S)n2-c2ccc(F)c(Cl)c2)n[nH]1 | – | – | – | 86 | – | –
CC(=O)N1CCN(c2ccc(Nc3ncnc4c3oc3ccccc34)cc2)CC1 | – | – | – | 99.2 | – | –
N/C(=N\N=C\c1ccc([N+](=O)[O-])cc1)c1nonc1N | – | – | – | – | – | –
COc1ccc(CNC(=O)C2CCN(C(=O)N(C)C)CC2)c(OC)c1 | – | – | – | · | – | –
O=C(CSc1nccc(=O)[nH]1)Nc1ccc(S(=O)(=O)N2CCOCC2)cc1 | – | – | – | 99 | – | –
Cc1oc(-c2ccccc2F)nc1CS(=O)(=O)CC(=O)NCCN(C)C1CCCCC1 | – | – | – | – | – | –
Cc1nn2cc(-c3ccc(N)cc3)nc2s1 | – | – | – | 98 | – | –
CSc1nc(O)c(Nc2cccc(Cl)c2)c(=O)[nH]1 | – | – | 31 | 89 | – | –
OCCN(Cc1ccccc1)Cc1cccc(F)c1 | – | – | – | – | – | –
O=c1[nH]n(-c2ccc(Cl)cc2)c2ncccc12 | – | – | – | 98.9 | – | –
Cc1ccc(/C=C/C(=O)Nc2ccccc2C(N)=O)cc1 | – | – | – | · | – | –
Cc1ccc(NNC(=O)Nc2ccc(Cl)cc2)nn1 | – | – | 32 | – | – | –
O=C(Nc1cccc([N+](=O)[O-])c1)c1[nH]ncc1Cl | – | – | – | 96 | – | –
Cc1cc(NS(=O)(=O)c2ccc(NC(=O)c3oc4ccccc4c3C)cc2)no1 | – | – | – | 98 | – | –
Cc1ccc(N(C)S(=O)(=O)c2cccc(C(=O)NCC(c3cccs3)N3CCOCC3)c2)cc1 (stereo not given) | – | – | · | – | – | ·
O=C(CSCc1ccc(Cl)cc1)Nc1ccc(Br)cc1C(=O)O | – | – | – | 96 | – | –
CCSc1nc2cc(S(=O)(=O)N3CCOCC3)ccc2o1 | · | · | · | – | · | ·
O=C1/C(=C/c2ccc(Cl)cc2)SC(=S)N1CCC(=O)N1CCCCC1CCO (stereo not given) | – | – | – | – | – | –
Oc1ccccc1-c1cc(-c2ccccc2Cl)[nH]n1 | – | – | – | 89 | – | –
OCC1CCCN(Cc2ccc(-c3ccccc3)cc2)C1 (stereo not given) | – | – | – | 99 | – | –
c1cncc(CN=C2Nc3ccccc3CS2)c1 | – | – | – | 98 | – | –
SMILES | EBNA-1 inhibitor | ZTA DNA inh | PfM18AAP inh | ALR inh | core dimer inh | NS3 helicase inh
CCn1nc(NS(=O)(=O)c2ccc([N+](=O)[O-])cc2)c2cc3ccccc3nc21 | – | – | – | – | – | –
CN(C(=O)Cn1cc(C(F)(F)F)cc(Cl)c1=O)C1CCS(=O)(=O)C1 (stereo not given) | – | – | · | – | – | ·
O=C(O)c1ccccc1-c1ccccc1C(=O)NCc1ccccc1Cl | – | – | – | – | – | –
c1ccc(Cn2nnnc2C(c2cccs2)N2CCCCCC2)cc1 (stereo not given) | – | – | – | – | – | –
O=C(CCc1nc2ccccc2c(=O)[nH]1)NNC(=O)c1ccc(F)cc1 | · | – | · | – | · | ·
O=C(Cn1c(NCCCO)nc2ccccc21)c1ccc(F)cc1 | – | – | – | – | – | –
CCc1nnc(NC(=O)c2ccc(S(=O)(=O)N3CCc4ccccc4C3)cc2)s1 | – | – | – | – | – | –
CCc1ccccc1NC(=O)CNC(=O)c1cc(C2CC2)nn1-c1ccccc1 | · | – | · | · | · | ·
O=S1(=O)CC/C(=N\Nc2ccccc2)c2ccsc21 | – | – | – | 100 | – | –
CNC(=O)Nc1ccc2snnc2c1 | – | – | – | – | – | –
CCOc1cc(/C=N/O)ccc1OS(=O)(=O)c1ccc(C)cc1 | – | – | – | – | – | –
Cn1c(CN2CCN(c3ccc(Cl)cc3)CC2)nc2ccccc21 | – | – | – | – | – | –
Clc1nnc(N2CCCCC2)c2ccccc12 | – | – | – | 98 | – | –
CCCc1cc(=O)[nH]c(SCC(=O)Nc2ccc(C)cc2)n1 | – | – | – | – | – | –
NS(=O)(=O)c1ccc(NC(=O)COC(=O)c2ccc(Cl)cc2[N+](=O)[O-])cc1 | – | – | – | – | – | –
O=C(CCCn1c(=S)[nH]c2cc3c(cc2c1=O)OCO3)NCc1ccccc1Cl | – | – | – | – | – | –
COC(=O)c1cccc(C(=O)N2CCCC(Nc3ccc(C)c(C)c3)C2)c1 (stereo not given) | – | – | – | 98.1 | – | –
COc1ccccc1CCNC(=O)Cn1ccc2cc(S(=O)(=O)N3CCC(C)CC3)ccc21 | – | – | – | – | – | –
CCOC(=O)C1CCN(Cc2oc(CO)cc(=O)c2O)CC1 | – | – | – | 91 | – | –
Cc1cc(NC(=O)CSc2cc(C)c3ccccc3n2)no1 | · | · | · | – | · | ·
Cc1nnc2sc(SCc3ccc(Br)cc3)nn2c1=O | – | – | – | – | – | –
O=C1CC(C(=O)N2CCc3ccccc32)CN1c1ccccc1 (stereo not given) | – | – | – | – | – | –
CCC(=O)N1CCN=C1SCc1cccc(F)c1 | – | – | – | 96.5 | – | –
CCC1CCCCN1CCCNC(=O)CS(=O)Cc1nc(-c2ccc(OC)c(OC)c2)oc1C (stereo not given) | – | – | – | 100 | – | –
CC(=O)c1ccccc1NC(=O)c1cc(S(=O)(=O)N2CCOCC2)ccc1N1CCCC1 | · | – | · | · | · | ·
SMILES | EBNA-1 inhibitor | ZTA DNA inh | PfM18AAP inh | ALR inh | core dimer inh | NS3 helicase inh
COCCCNC(=O)CS(=O)(=O)Cc1nc(-c2cccc(OC)c2)oc1C | – | – | – | ? | – | –
CC[C@@H](C)[C@H](NC(=O)Cc1c(C)c2cc3c(C)coc3c(C)c2oc1=O)C(=O)O | – | – | – | 98 | – | –
CCc1ccc(NC(=O)CSc2nc(NS(=O)(=O)c3ccccc3)cc(=O)[nH]2)cc1 | · | · | – | · | · | –
O=C(COC(=O)C1C2CC3OC(=O)C1C3C2)Nc1cccc(Cl)c1 (stereo not given) | – | – | – | – | – | –
O=c1cc(CSc2nnnn2-c2ccccc2)nc2scc(-c3ccccc3)n12 | – | – | – | – | 60 | –
O=C(O)c1ccc2c(=O)n3c(nc2c1)/C(=C/c1cccc(Cl)c1Cl)CCCC3 | – | – | – | 97 | – | –
O=C(CSc1ncnc2ccccc12)Nc1cccc(S(=O)(=O)N2CCCC2)c1 | – | – | – | 99 | – | –
O=C(O)c1ccccc1C(=O)N1N=C2/C(=C/c3cccc([N+](=O)[O-])c3)CCCC2C1c1cccc([N+](=O)[O-])c1 (stereo not given) | – | – | – | 78.7 | – | –
